Measurements: ChEMBL document CHEMBL1139157, “2,5-Disubstituted pyridines: the discovery of a novel series of 5-HT2A ligands” (Bioorg Med Chem Lett, 2007)

What was measured:
[1] = target: 5-hydroxytryptamine receptor 2A (Homo sapiens, UniProt P28223); assay: Displacement of [3H]ketanserin from human 5HT2A receptor expressed in CHO cells; assay type: cell-based
[2] = target: T1, 5-hydroxytryptamine receptor 2C (Homo sapiens, UniProt P28335); assay: Displacement of [3H][…] from human 5HT2C receptor expressed in CHO cells; assay type: cell-based
T1 sequence (P28335 whole entry): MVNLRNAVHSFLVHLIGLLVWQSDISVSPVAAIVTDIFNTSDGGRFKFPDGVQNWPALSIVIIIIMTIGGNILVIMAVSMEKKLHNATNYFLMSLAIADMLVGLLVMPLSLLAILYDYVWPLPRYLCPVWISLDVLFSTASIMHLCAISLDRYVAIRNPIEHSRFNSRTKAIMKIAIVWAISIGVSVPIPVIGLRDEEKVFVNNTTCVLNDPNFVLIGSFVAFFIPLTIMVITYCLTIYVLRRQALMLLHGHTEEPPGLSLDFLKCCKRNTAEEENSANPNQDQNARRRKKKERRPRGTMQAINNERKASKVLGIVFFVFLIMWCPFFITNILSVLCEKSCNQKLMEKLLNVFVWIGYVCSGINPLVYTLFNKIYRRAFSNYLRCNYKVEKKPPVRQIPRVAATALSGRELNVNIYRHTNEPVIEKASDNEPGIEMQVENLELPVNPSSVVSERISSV

[3] = target: Serotonin 2 receptors; 5-HT2a & 5-HT2c (Homo sapiens) (UniProt P28223+P28335); assay: Selectivity for human 5HT2A receptor over human 5HT2C receptor
Serotonin 2 receptors; 5-HT2a & 5-HT2c (Homo sapiens), sequence (P28223 whole entry, looked up, one chain of several): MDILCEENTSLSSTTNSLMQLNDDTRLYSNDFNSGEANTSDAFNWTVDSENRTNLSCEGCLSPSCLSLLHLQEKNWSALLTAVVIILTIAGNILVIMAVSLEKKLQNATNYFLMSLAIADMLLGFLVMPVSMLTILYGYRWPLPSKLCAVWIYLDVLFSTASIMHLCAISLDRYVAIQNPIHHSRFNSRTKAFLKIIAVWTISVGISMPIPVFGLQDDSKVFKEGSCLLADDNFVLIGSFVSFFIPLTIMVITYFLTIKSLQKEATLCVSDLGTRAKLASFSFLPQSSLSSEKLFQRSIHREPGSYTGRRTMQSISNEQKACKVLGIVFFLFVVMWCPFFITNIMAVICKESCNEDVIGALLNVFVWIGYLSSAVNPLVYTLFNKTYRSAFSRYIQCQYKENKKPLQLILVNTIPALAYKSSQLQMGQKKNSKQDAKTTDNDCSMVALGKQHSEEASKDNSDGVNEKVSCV

D(2) dopamine receptor = D(2) dopamine receptor (Homo sapiens, UniProt P14416); assay: Displacement of [3H]spiperone from human dopamine D2 receptor expressed in CHO cells; assay type: cell-based
D(2) dopamine receptor, sequence (P14416 whole entry): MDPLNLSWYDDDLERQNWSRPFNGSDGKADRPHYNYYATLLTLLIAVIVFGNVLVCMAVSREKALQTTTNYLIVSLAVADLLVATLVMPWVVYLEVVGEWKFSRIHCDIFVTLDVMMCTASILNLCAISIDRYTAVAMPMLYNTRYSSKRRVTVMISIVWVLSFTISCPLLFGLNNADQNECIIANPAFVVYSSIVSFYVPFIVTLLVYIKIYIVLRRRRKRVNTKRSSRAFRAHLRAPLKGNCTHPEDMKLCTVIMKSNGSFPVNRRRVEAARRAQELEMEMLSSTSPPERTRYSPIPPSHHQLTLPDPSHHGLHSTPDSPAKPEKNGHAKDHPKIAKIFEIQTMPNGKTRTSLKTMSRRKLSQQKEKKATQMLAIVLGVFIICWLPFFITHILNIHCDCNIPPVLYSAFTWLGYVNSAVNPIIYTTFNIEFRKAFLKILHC

[4] = target: Voltage-gated inwardly rectifying potassium channel KCNH2 (Homo sapiens, UniProt Q12809); assay: Displacement of [3H]dofetilide from hERG expressed in HEK cells; assay type: cell-based, HEK293
Voltage-gated inwardly rectifying potassium channel KCNH2, sequence (Q12809 whole entry): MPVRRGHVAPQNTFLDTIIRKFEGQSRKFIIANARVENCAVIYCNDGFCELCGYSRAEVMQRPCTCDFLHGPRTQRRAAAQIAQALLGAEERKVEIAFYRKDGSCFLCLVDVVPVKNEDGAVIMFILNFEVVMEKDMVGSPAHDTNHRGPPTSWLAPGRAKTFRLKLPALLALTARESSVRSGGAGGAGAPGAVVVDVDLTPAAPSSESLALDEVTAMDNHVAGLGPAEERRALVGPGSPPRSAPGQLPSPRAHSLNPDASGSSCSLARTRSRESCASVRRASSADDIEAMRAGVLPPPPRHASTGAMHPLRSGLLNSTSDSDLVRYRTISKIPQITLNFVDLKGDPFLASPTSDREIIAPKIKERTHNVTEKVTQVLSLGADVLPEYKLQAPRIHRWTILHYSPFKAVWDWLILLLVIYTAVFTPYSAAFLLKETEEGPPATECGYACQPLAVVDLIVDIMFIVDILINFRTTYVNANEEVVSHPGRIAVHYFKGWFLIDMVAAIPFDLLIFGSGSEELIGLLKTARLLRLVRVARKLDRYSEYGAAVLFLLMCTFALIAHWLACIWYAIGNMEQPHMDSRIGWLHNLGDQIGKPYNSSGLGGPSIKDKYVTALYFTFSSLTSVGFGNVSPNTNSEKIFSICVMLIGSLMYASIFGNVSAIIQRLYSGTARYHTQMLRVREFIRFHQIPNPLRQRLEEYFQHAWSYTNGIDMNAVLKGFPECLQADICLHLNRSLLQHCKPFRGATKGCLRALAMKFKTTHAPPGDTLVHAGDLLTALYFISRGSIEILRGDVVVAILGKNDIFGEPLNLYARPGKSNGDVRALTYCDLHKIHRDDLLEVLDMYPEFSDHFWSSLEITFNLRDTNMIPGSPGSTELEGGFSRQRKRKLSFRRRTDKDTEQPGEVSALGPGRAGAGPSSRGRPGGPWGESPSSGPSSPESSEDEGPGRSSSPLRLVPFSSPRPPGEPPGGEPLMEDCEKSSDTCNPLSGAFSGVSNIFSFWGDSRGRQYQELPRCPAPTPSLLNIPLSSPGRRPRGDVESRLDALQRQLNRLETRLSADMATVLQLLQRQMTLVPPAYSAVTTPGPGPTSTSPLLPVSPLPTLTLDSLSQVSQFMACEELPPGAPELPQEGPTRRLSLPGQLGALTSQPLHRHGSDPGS

Rattus norvegicus = assay: Receptor occupancy ex vivo by displacement of tritiated radioligand from 5HT2A receptor in rat at 5 mg/kg, po; assay type: functional
Summary of the method: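 Rats dosed 5 mg/kg po; [3H] selective 5-HT2A radioligand (6 lCi) given by tail vein injection. Read at 1 h. Occupancy (%) = 100 − [100·(compound counts/vehicle counts)], with vehicle counts taken as total binding.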

[5] = Drug level in rat plasma at 5 mg/kg, po after 1 hr; assay type: ADME, organism-based; set-up: dose 5 mg/kg, route oral
Summary of the method: (§1)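 Rats given 5 mg/kg po, with a radiolabeled selective 5-HT2A ligand co-administered; drug concentrations in plasma and brain measured at 1 h after dosing.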

[6] = Drug level in rat brain at 5 mg/kg, po after 1 hr; assay type: ADME, organism-based; set-up: dose 5 mg/kg, route oral; settings: read-out: Drug uptake; summary of the method: as §1

5-hydroxytryptamine receptor 2A, sequence (P28223 whole entry): as the sequence (P28223 whole entry, looked up, one chain of several) above

Ki [1] | Ki [2] | Ratio Ki [3] | Ki (D(2) dopamine receptor) | concentration at 1 h [5] | concentration at 1 h [6] | Ki (D(2) dopamine receptor; cho) | SMILES | Ki [4] | Activity (Rattus norvegicus)
0.0026 µM | > 4 µM | > 1500 | > 2 µM | – | – | – | O=S(=O)(c1ccc(/C=C/c2ccccc2F)nc1)c1ccccc1F | > 9 µM | –
0.00086 µM | > 4 µM | – | > 2 µM | 80 nM | 180 nM | – | O=S(=O)(c1ccccc1)c1ccc(/C=C/c2ccc(F)cc2F)nc1 | – | 45%
0.0026 µM | 0.41 µM | 160 | > 1 µM | – | – | – | O=S(=O)(c1ccc(/C=C/c2ccc(F)cc2F)nc1)c1ccccc1F | > 9 µM | –
0.0018 µM | 0.064 µM | 36 | > 2 µM | – | – | – | O=S(=O)(c1ccc(/C=C/c2ccc(F)cc2Cl)nc1)c1ccccc1F | 4.8 µM | –
0.0099 µM | 0.019 µM | 2.1 | > 2 µM | – | – | – | N#Cc1cc(F)ccc1/C=C/c1ccc(S(=O)(=O)c2ccccc2F)cn1 | 1.5 µM | –
0.0074 µM | > 4 µM | > 540 | > 1 µM | – | – | – | O=S(=O)(c1ccccc1)c1ccc(/C=C/c2ccc(F)cc2)nc1 | > 9 µM | –
0.15 µM | > 4 µM | > 27 | > 2 µM | – | – | – | O=S(=O)(c1ccc(/C=C/c2cccc(F)c2)nc1)c1ccccc1F | > 9 µM | –
0.00019 µM | 0.58 µM | 3000 | > 2 µM | – | – | – | O=S(=O)(c1ccc(/C=C/c2ccc(F)cc2O)nc1)c1ccccc1F | 2.1 µM | –
0.0082 µM | 0.22 µM | 27 | > 2 µM | – | – | – | Cc1cc(F)ccc1/C=C/c1ccc(S(=O)(=O)c2ccccc2F)cn1 | 5 µM | –
0.065 µM | – | – | > 2 µM | – | – | – | COc1cc(F)ccc1/C=C/c1ccc(S(=O)(=O)c2ccccc2F)cn1 | – | –

Further lines, the molecule ahead of its results:

SMILES | Ki [1] | Ki [2] | Ratio Ki [3] | Ki (D(2) dopamine receptor) | concentration at 1 h [5] | concentration at 1 h [6] | Ki (D(2) dopamine receptor; cho) | Ki [4] | Activity (Rattus norvegicus)
[O-][S+](c1ccccc1)c1ccc(/C=C/c2ccc(F)cc2)nc1 (configuration not stated) | 0.0077 µM | 0.2 µM | 26 | > 2 µM | – | – | – | 3.9 µM | –
O=S(=O)(c1ccc(F)cc1)c1ccc(CCc2ccc(F)cc2)cn1 | 0.019 µM | > 4 µM | > 210 | > 1 µM | – | – | – | 6.9 µM | –
[O-][S+](c1ccccc1)c1ccc(/C=C/c2ccc(F)cc2F)nc1 (stereo in doubt; 30) [listing 1 of 2 here] | – | – | 38 | – | – | – | – | – | –
[O-][S+](c1ccc(/C=C/c2ccc(F)cc2F)nc1)c1ccccc1F (configuration not stated) | 0.0035 µM | 0.043 µM | – | > 2 µM | – | – | – | – | –
O=S(=O)(c1ccc(F)cc1)c1ccc(/C=C/c2ccc(F)cc2)nc1 | 0.017 µM | > 4 µM | – | > 1 µM | – | – | – | – | –
O=S(=O)(c1ccc(/C=C/c2ccc(F)cc2)nc1)c1cccc(F)c1 | 0.0096 µM | > 4 µM | > 420 | > 1 µM | – | – | – | > 9 µM | –
[O-][S+](c1ccccc1)c1ccc(/C=C/c2ccc(F)cc2F)nc1 (single isomer, unassigned; form 1) [listing 1 of 2 here] | 0.03 µM | 2.4 µM | – | – | – | – | > 2 µM | 4.2 µM | –
O=S(=O)(c1ccc(/C=C/c2ccccc2O)nc1)c1ccccc1F | 0.0036 µM | 0.81 µM | 220 | > 2 µM | – | – | – | 1.4 µM | –
[O-][S+](c1ccccc1)c1ccc(/C=C/c2ccc(F)cc2F)nc1 (single isomer, unassigned; form 2) [listing 1 of 2 here] | – | – | 36 | – | – | – | – | – | –
[O-][S+](c1ccccc1)c1ccc(/C=C/c2ccc(F)cc2F)nc1 (single isomer, unassigned; form 2) [listing 2 of 2 here] | 0.0007 µM | 0.025 µM | – | > 2 µM | – | – | – | 6.5 µM | –
[O-][S+](c1ccccc1)c1ccc(/C=C/c2ccc(F)cc2F)nc1 (single isomer, unassigned; form 1) [listing 2 of 2 here] | – | – | 80 | – | – | – | – | – | –
O=S(=O)(c1ccc(/C=C/c2ccncc2)nc1)c1ccccc1F | 0.79 µM | > 4 µM | > 5 | > 2 µM | – | – | – | 4.2 µM | –
[O-][S+](c1ccccc1)c1ccc(/C=C/c2ccc(F)cc2F)nc1 (stereo in doubt; 30) [listing 2 of 2 here] | 0.00079 µM | 0.03 µM | – | – | 230 nM | 1070 nM | > 2 µM | 2.8 µM | 90%
O=S(=O)(c1ccc(F)cc1)c1ccc(CCc2ccc(F)cc2)nc1 | 0.023 µM | 2.7 µM | – | > 1 µM | – | – | – | – | –
O=S(=O)(c1ccc(F)cc1)C1(F)CCN(CCc2ccc(F)cc2F)CC1 | – | – | 460 | – | – | – | – | 5.6 µM | –
[O-][S+](c1ccc(/C=C/c2ccc(F)cc2)nc1)c1ccccc1F (configuration not stated) | 0.0046 µM | 0.16 µM | 35 | > 2 µM | – | – | – | 2.9 µM | –
O=S(=O)(c1ccc(/C=C/c2ccc(F)cc2)nc1)c1ccccc1F | 0.0054 µM | > 4 µM | > 740 | > 1 µM | – | – | – | > 9 µM | –
O=S(=O)(c1ccc(F)cc1)c1ccc(/C=C/c2ccc(F)cc2)cn1 | 0.028 µM | > 4 µM | > 140 | > 1 µM | – | – | – | 3.3 µM | –
